We go through one compound from ChEMBL document CHEMBL4376814, “Novel cyclin-dependent kinase 9 (CDK9) inhibitor with suppression of cancer stemness activity against non-small-cell lung cancer” (Eur J Med Chem, 2019).

In experiment [1] the test system is MCF7. The experiment can be described thus: Antiproliferative activity against human MCF7 cells assessed as inhibition of cell viability at 500 nM after 72 hrs by CCK-8 assay relative to control. It counts as functional. As to conditions: MCF7, 72 h. The procedure, abridged:
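Single-concentration viability screen using CCK-8. Cells were seeded at 3000/well and treated for 72 h. A450 read after 1-4 h with reagent. Percent inhibition calculated against untreated control and blank wells as (Ac−As)/(Ac−Ab)×100%.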
A general note: Tetrazolium assays rely on reduction of a dye to a coloured formazan, in cell work by metabolically active cells.

Experiment [2] concerns NCI-H1299. As to the kind of experiment: Induction of apoptosis in human H1299 cells assessed as viable cells at 1 uM after 48 hrs by AnnexinV-FITC/PI staining-based flow cytometric analysis (reference value: 97.1%). It counts as functional. The conditions noted are these: NCI-H1299, 48 h, read-out: Activity. (In general: In flow cytometry, cells or beads pass a laser one at a time.)

Experiment [3] relates to A549. As to the kind of experiment: Induction of apoptosis in human A549 cells assessed as increase in cleaved caspase 3 expression at 0.25 to 1 uM after 24 hrs by Western blot analysis. Format: functional, cell-based. The procedure, abridged: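 A549 or H1299 cells exposed to the indicated concentrations for 24 h. Protein extracts then immunoblotted for apoptosis-pathway proteins (Bcl2, Bim, cleaved caspase 3).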
In general terms: A western blot detects proteins with antibodies after separation by electrophoresis.

Experiment [4] addresses Calcium/calmodulin-dependent protein kinase type 1G (Homo sapiens) (UniProt Q96NX5). The experiment can be described thus: Inhibition of full-length recombinant human CaMK1 gamma at 1 uM using KKLRRTLSFAEPG as substrate measured after 40 mins in presence of [gamma33P]ATP by scintillation counting method relative to control. In short, it runs like this: (§1)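 Percent inhibition of kinase activity at a single compound concentration, measured by the outsourced Eurofins KinaseProfiler panel. Values are the mean of two independent experiments.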

For experiment [5], the target named is Dual specificity mitogen-activated protein kinase kinase 7 (Homo sapiens) (UniProt O14733). As to the kind of experiment: Inhibition of recombinant human MKK7 (2 to end residues) at 1 uM using unactive JNK1a1 as substrate measured after 40 mins in presence of [gamma33P]ATP by scintillation counting method relative to control.
Experiment [6] has as its target Ribosomal protein S6 kinase alpha-5 (Homo sapiens) (UniProt O75582). As to the kind of experiment: Inhibition of recombinant human MSK1 (2 to end residues) at 1 uM using GRPRTSSFAEGKK as substrate measured after 40 mins in presence of [gamma33P]ATP by scintillation counting method relative to control.
Experiment [7] deals with CDK12/Cyclin K (Homo sapiens) (UniProt O75909+Q9NYV4). As to the kind of experiment: Inhibition of human full length recombinant CDK12/cyclinK at 1 uM using RSRSRSRSRSRSRSR as substrate incubated for 120 mins in presence of [gamma-33P]ATP at by radiometric assay relative to control. It counts as protein-complex assay.
For experiment [8], the target named is Cyclin-dependent kinase-like 4 (Homo sapiens) (UniProt Q5MAI5). The experiment can be described thus: Inhibition of human CDKL4 at 1 uM at 1 uM by radiometric method relative to control. The procedure, abridged:
as §1

The target of experiment [9] is Transient receptor potential cation channel subfamily M member 7 (Homo sapiens) (UniProt Q96QT4). As to the kind of experiment: Inhibition of recombinant human CHAK1 (1180 to end residues) at 1 uM using myelin basic protein as substrate measured after 40 mins in presence of [gamma33P]ATP by scintillation counting method relative to control.
Experiment [10] has as its target Dual specificity protein kinase CLK1 (Homo sapiens) (UniProt P49759). As to the kind of experiment: Inhibition of recombinant human CLK1 (130 to end residues) at 1 uM using ERMRPRKRQGSVRRRV as substrate measured after 40 mins in presence of [gamma33P]ATP by scintillation counting method relative to control.
The target of experiment [11] is Serine/threonine-protein kinase Nek3 (Homo sapiens) (UniProt P51956). As to the kind of experiment: Inhibition of recombinant full-length human NEK3 at 1 uM using myelin basic protein as substrate measured after 40 mins in presence of [gamma33P]ATP by scintillation counting method relative to control.
For experiment [12], the target named is Serine/threonine-protein kinase pim-3 (Homo sapiens) (UniProt Q86V86). The experiment can be described thus: Inhibition of recombinant human Pim-3 (2 to end residues) at 1 uM using RSRHSSYPAGT as substrate measured after 40 mins in presence of [gamma33P]ATP by scintillation counting method relative to control.
Experiment [13] has as its target Protein kinase C beta type (Homo sapiens) (UniProt P05771). The experiment can be described thus: Inhibition of recombinant human PKCbeta1 (2 to end residues) at 1 uM using histone H1 as substrate measured after 40 mins in presence of [gamma33P]ATP by scintillation counting method relative to control.
Experiment [14] addresses Ephrin type-A receptor 5 (Homo sapiens) (UniProt P54756). As to the kind of experiment: Inhibition of recombinant human EphA5 (655 to 956 residues) at 1 uM using poly(Glu, Tyr) 4:1 as substrate measured after 40 mins in presence of [gamma33P]ATP by scintillation counting method relative to control.
In experiment [15] the target is Mitogen-activated protein kinase 14 (Homo sapiens) (UniProt Q16539). As to the kind of experiment: Inhibition of recombinant full-length human SAPK2a at 1 uM using myelin basic protein as substrate measured after 40 mins in presence of [gamma33P]ATP by scintillation counting method relative to control.
Experiment [16] deals with Serine/threonine-protein kinase/endoribonuclease IRE1 (Homo sapiens) (UniProt O75460). As to the kind of experiment: Inhibition of recombinant human IRE1 (465 to end residues) at 1 uM using myelin basic protein as substrate measured after 40 mins in presence of [gamma33P]ATP by scintillation counting method relative to control.
In experiment [17] the target is SRSF protein kinase 1 (Homo sapiens) (UniProt Q96SB4). As to the kind of experiment: Inhibition of human SRPK1 (2 to end residues) at 1 uM using RSRSRSRSRSRSRSR as substrate measured after 40 mins in presence of [gamma33P]ATP by scintillation counting method relative to control. The procedure, abridged: (§2)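 Single-point inhibition at 1 µM was measured in the Eurofins KinaseProfiler panel. Values are the mean of two independent experiments.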

Experiment [18] concerns the target Testis-specific serine/threonine-protein kinase 1 (Homo sapiens) (UniProt Q9BXA7). As to the kind of experiment: Inhibition of recombinant full-length human TSSK1 at 1 uM using KKKVSRSGLYRSPSMPENLNRPR as substrate measured after 40 mins in presence of [gamma33P]ATP by scintillation counting method relative to control.
The target of experiment [19] is Tau-tubulin kinase 1 (Homo sapiens) (UniProt Q5TCY1). As to the kind of experiment: Inhibition of recombinant human TTBK1 (1 to 479 residues) at 1 uM using casein as substrate measured after 40 mins in presence of [gamma33P]ATP by scintillation counting method relative to control.
Experiment [20] has as its target Serine/threonine-protein kinase 10 (Homo sapiens) (UniProt O94804). As to the kind of experiment: Inhibition of recombinant human LOK (1 to 348 residues) at 1 uM using RLGRDKYKTLRQIRQ as substrate measured after 40 mins in presence of [gamma33P]ATP by scintillation counting method relative to control.
The species named for experiment [21] is Homo sapiens. The experiment can be described thus: Inhibition of recombinant human MAPKAPK2 A399G mutant (46 to end residues) at 1 uM using KKLNRTLSVA as substrate measured after 40 mins in presence of [gamma33P]ATP by scintillation counting method relative to control. The procedure, abridged:
as §2

Experiment [22] concerns the target Cyclin-dependent kinase 9 (Homo sapiens) (UniProt P50750). As to conditions: 0.25 uM.

SMILES strings stand for the structures. Calls of active or inactive are those of the source. The calls are words filed in the database; no cut-off is given here.

Chain of Dual specificity mitogen-activated protein kinase kinase 7 (Homo sapiens) (O14733 whole entry): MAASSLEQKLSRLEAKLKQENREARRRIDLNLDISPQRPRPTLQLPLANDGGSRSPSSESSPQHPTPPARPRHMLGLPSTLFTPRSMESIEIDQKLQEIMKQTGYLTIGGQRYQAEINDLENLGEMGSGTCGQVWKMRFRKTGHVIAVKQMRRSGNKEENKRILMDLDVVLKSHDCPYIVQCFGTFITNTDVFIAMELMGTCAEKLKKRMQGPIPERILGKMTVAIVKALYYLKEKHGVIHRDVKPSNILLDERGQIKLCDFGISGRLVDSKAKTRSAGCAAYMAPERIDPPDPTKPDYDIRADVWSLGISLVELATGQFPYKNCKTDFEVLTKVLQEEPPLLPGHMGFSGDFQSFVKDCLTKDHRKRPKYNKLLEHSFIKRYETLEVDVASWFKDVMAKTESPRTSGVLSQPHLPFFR
Chain of CDK12/Cyclin K (Homo sapiens) (O75909 whole entry, looked up): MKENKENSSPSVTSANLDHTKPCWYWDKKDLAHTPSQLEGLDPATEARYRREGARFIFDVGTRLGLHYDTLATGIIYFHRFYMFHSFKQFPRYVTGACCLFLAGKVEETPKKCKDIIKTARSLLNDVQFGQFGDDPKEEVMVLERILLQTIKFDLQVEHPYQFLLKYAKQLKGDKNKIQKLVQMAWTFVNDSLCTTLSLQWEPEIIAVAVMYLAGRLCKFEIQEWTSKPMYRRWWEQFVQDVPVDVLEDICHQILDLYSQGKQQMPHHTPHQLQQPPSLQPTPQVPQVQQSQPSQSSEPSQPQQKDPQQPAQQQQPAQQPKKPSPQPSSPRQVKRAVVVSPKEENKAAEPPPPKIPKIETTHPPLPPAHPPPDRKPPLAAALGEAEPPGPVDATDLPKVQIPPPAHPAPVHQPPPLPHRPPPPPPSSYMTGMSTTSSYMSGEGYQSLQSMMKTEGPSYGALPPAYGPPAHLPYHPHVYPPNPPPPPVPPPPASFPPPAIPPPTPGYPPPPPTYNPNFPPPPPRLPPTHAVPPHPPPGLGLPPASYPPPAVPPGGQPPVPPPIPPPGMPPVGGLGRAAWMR
Chain of CDK12/Cyclin K (Homo sapiens) (Q9NYV4 whole entry, looked up): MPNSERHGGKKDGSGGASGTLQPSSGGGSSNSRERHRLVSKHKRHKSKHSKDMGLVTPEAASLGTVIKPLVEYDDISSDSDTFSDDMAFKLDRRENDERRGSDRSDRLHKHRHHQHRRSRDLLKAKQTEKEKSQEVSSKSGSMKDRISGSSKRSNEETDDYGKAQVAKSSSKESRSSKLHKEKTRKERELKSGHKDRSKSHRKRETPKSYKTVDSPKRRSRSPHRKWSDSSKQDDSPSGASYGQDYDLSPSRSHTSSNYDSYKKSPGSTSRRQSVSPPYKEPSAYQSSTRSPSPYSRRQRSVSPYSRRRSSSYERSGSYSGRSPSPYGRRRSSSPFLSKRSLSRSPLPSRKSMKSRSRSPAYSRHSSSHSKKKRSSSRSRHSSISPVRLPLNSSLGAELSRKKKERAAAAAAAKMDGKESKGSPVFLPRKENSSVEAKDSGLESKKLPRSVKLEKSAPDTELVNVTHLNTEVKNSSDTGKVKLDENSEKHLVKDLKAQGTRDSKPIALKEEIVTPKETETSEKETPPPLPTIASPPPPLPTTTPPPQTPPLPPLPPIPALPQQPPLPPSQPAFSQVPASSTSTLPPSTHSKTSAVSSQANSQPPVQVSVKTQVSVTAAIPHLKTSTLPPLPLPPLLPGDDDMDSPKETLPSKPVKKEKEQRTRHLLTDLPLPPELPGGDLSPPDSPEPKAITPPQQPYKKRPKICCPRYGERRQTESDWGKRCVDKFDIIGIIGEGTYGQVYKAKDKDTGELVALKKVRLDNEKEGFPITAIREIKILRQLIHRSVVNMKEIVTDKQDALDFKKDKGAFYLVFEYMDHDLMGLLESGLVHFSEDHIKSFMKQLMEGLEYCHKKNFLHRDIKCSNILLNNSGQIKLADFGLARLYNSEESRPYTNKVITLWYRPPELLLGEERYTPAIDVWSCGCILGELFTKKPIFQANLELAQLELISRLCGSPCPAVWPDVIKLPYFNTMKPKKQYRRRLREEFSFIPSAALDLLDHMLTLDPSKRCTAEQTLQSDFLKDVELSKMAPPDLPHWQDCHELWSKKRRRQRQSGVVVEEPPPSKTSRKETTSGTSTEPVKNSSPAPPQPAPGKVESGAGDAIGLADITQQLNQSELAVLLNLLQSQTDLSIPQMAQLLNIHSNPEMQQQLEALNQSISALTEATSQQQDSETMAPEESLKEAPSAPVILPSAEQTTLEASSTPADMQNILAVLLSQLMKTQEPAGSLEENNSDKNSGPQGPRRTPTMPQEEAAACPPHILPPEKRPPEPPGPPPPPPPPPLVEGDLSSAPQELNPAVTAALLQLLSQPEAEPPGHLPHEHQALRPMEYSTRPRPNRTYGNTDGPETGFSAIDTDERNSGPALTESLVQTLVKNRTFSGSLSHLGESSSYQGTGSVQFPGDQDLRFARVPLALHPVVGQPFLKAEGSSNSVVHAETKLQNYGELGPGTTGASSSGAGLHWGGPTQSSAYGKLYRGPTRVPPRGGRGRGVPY
Chain of Cyclin-dependent kinase 9 (Homo sapiens) (P50750 whole entry): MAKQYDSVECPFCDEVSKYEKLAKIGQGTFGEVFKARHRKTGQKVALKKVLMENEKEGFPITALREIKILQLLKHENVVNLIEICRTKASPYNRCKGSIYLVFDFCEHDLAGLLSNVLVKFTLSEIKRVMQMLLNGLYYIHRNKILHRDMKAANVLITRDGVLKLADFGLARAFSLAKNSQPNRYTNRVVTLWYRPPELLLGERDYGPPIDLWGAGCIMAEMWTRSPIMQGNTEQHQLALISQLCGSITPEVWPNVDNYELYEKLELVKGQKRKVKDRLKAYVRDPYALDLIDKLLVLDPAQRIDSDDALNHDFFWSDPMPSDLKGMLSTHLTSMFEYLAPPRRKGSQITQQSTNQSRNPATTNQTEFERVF
Chain of SRSF protein kinase 1 (Homo sapiens) (Q96SB4 whole entry): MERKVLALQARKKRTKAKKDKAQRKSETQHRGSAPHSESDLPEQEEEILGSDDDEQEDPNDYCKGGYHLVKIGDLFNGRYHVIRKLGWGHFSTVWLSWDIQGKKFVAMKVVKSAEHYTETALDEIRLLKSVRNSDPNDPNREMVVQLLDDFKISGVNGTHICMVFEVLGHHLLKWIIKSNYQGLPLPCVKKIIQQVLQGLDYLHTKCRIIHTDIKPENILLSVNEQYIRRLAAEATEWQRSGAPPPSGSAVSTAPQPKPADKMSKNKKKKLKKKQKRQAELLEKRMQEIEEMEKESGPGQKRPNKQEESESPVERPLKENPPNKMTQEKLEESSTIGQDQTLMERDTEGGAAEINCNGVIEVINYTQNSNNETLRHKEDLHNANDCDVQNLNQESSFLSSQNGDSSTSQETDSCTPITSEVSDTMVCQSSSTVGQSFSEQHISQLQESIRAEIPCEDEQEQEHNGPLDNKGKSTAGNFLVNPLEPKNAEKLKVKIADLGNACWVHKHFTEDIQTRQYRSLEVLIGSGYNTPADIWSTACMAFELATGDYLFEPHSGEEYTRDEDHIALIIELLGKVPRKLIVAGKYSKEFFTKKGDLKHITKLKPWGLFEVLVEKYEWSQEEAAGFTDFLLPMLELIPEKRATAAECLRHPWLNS
Chain of Serine/threonine-protein kinase/endoribonuclease IRE1 (Homo sapiens) (O75460 19-977 limits assumed): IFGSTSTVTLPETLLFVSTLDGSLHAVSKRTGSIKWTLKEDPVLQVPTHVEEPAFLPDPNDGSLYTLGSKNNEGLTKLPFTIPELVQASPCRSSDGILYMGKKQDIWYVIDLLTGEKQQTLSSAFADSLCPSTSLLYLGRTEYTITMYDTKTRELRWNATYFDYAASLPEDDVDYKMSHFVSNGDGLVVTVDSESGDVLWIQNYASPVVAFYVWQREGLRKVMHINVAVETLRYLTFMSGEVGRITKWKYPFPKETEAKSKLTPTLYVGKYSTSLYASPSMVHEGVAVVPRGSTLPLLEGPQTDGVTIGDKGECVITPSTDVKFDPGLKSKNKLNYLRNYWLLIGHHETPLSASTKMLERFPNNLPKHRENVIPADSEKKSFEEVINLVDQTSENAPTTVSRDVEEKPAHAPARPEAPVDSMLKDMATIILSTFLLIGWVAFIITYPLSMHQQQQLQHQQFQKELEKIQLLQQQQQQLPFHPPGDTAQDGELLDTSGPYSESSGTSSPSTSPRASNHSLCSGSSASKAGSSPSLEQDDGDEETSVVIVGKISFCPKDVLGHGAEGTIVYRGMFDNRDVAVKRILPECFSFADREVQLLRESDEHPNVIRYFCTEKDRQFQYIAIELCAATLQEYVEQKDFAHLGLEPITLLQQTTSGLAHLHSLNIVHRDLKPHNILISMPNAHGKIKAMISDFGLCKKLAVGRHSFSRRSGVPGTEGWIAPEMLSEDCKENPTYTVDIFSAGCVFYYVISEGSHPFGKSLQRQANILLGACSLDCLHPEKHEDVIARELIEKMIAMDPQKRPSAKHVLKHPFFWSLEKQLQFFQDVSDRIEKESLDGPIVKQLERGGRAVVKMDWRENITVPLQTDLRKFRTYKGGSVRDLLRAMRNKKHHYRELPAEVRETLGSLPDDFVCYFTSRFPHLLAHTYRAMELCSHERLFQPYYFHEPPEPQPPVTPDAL
Chain of Mitogen-activated protein kinase 14 (Homo sapiens) (Q16539 whole entry): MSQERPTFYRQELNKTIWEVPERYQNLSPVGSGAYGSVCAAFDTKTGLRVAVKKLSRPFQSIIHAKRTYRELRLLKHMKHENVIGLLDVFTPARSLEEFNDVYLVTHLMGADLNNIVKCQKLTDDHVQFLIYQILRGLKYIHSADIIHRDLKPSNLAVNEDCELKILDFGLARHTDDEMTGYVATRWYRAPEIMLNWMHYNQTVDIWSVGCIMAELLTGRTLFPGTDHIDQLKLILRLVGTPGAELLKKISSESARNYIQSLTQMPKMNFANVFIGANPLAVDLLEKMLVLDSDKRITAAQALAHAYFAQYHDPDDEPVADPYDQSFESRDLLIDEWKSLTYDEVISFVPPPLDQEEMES

As a reminder, the inhibition is the change of the read-out against control, counted positive when it falls. Take `CN(C)C(=O)c1cc2cnc(Nc3ccc(NC(=O)CCCCCCCN=C=S)cc3)nc2n1C1CCCC1`: the inhibition at 0.5 µM in experiment [1] stood at 62%. Further, in [2], the viability at 1 µM stood at 89.6%. Moreover, the result in [3] was Active. Moreover, the inhibition in experiment [4] amounted to 21%; in [5], 35%; in experiment [6] it was 5%; in [7], 45%; in experiment [8], 25%; in experiment [9], 16%. The inhibition was 14% in experiment [10]; 19% in experiment [11]; -8% in [12]; 20% in experiment [13]; 6% in experiment [14]; 20% in [15]. For the same compound, the inhibition is 29% in [16]; 12% in experiment [17]; 7% in experiment [18]; -7% in experiment [19]; 71% in experiment [20]; 1% in [21]. In addition, the inhibition result in experiment [22] was “Active”.
